From ChEMBL document CHEMBL1141109, “Synthesis of an estrogen receptor beta-selective radioligand: 5-[18F]fluoro-(2R,3S)-2,3-bis(4-hydroxyphenyl)pentanenitrile and comparison of in vivo distribution with 16alpha-[18F]fluoro-17beta-estradiol” (J Med Chem, 2005) come the findings set out here.

SMILES strings stand for the structures.

Series [1] can be described thus: Biodistribution of [18F]FEDPN in beta estrogen receptor knock out mouse brain after 2 h; (n=3). The conditions noted are these: in vivo. The class given is ADME, organism-based. The procedure, abridged:
(§1)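 αERKO and βERKO mice, staged by daily vaginal smears and kept on estrogen-free chow, were studied in a nonestrous stage. Each mouse received 11 μCi of tracer in 130 μL of 10% ethanol/saline. Mice were killed at 30 min, 1 h or 2 h (n = 3 each). Organs were removed, blotted, weighed and gamma-counted against an injectate standard. Uptake is given as %ID/g ± SD.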

Series [2] is described as follows: Biodistribution of [18F]FEDPN in beta estrogen receptor knock out mouse lung after 30 min; (n=3). Particulars: in vivo, 0.5 h. The class given is ADME, organism-based. The essentials: as §1
Series [3] can be described thus: Biodistribution of [18F]FEDPN in rat bone after 1 h when given in tail vein; (n=5). The conditions noted are these: in vivo, iv. The class given is ADME, organism-based, Bone element. The procedure, abridged: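 Immature female Sprague–Dawley rats (<25 days old) under isoflurane/O2 got 20 µCi tracer in 150 µL 20% ethanol/saline by tail vein. […] Rats were killed at 30 min, 1 h or 2 h. Organs were blotted, weighed and gamma-counted against an injectate standard. Data are %ID/g ± SD, five rats per point.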

A short description of series [4]: Biodistribution of [18F]-FEDPN in rat kidney after 1 hr when given in tail vein; (n=5). The class given is ADME, organism-based. Particulars: in vivo, iv. The essentials:
(§2)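 Immature female Sprague–Dawley rats (<25 days old) anesthetized with isoflurane/O2. Given 20 µCi tracer by tail vein in 150 µL of 20% ethanol/saline. […] Killed at 30 min, 1 h or 2 h. Blood and organs blotted, weighed and gamma-counted against a standard dilution of the injectate. Reported as %ID/g ± SD, n=5.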

A short description of series [5]: Biodistribution of [18F]-FEDPN in rat fat after 30 min when given in tail vein; (n=5). Particulars: in vivo, iv, 0.5 h. It is filed as ADME, organism-based, Adipose tissue. The procedure, abridged: as §2
Series [6] in a line: Biodistribution of [18F]FEDPN in beta estrogen receptor knock out mouse spleen after 1 h; (n=3). The class given is ADME, organism-based. The conditions noted are these: in vivo. The procedure, abridged: as §1
Series [7] can be described thus: Biodistribution of [18F]-FEDPN in rat kidney after 2 hr when given in tail vein; (n=5). It is filed as ADME, organism-based. Particulars: in vivo, iv. The procedure, abridged: as §2
Series [8] can be described thus: Biodistribution of [18F]-FEDPN in rat spleen after 1 hr block when given in tail vein; (n=5). It is filed as ADME, organism-based. The conditions noted are these: in vivo, iv. The essentials:
as §2

The nature of series [9]: Biodistribution of [18F]-FEDPN in rat fat after 2 hr when given in tail vein; (n=5). It is filed as ADME, organism-based, Adipose tissue. The conditions noted are these: in vivo, iv. The essentials:
as §2

A short description of series [10]: Biodistribution of [18F]FEDPN in beta estrogen receptor knock out mouse kidney after 30 min; (n=3). The class given is ADME, organism-based. The conditions noted are these: in vivo, 0.5 h. The procedure, abridged: as §1
A short description of series [11]: Biodistribution of [18F]FEDPN in alpha estrogen receptor knock out mouse fat after 1 h; (n=3). It is filed as ADME, organism-based, Adipose tissue. The conditions noted are these: in vivo. The procedure, abridged: (§3)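 ERKO female mice (αERKO or βERKO), rested 48 h after shipping, placed on estrogen-free chow, and staged by daily vaginal smears. Injected in a nonestrous stage with 11 µCi [18F]FEDPN in 130 µL of 10% ethanol/saline. Killed at 30 min, 1 h or 2 h. Organs counted and reported as %ID/g ± SD, three animals per point.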

Series [12] is described as follows: Biodistribution of [18F]FEDPN in alpha estrogen receptor knock out mouse thymus after 2 h; (n=3). The conditions noted are these: in vivo. The class given is ADME, organism-based. The procedure, abridged: as §1
Series [13] in a line: Biodistribution of [18F]-FEDPN in alpha estrogen receptor knock out mouse brain after 2 h; (n=3). The class given is ADME, organism-based. The conditions noted are these: in vivo. The essentials: as §3
The nature of series [14]: Biodistribution of [18F]FEDPN in beta estrogen receptor knock out mouse ovaries after 2 h; (n=3). It is filed as ADME, organism-based, Female gonad. Particulars: in vivo. The procedure, abridged:
as §1

Series [15] can be described thus: Biodistribution of [18F]FEDPN in beta estrogen receptor knock out mouse kidney after 2 h; (n=3). It is filed as ADME, organism-based. The conditions noted are these: in vivo. The essentials:
as §1

Series [16] is described as follows: Biodistribution of [18F]FES in alpha estrogen receptor knock out mouse spleen after 30 min; (n=3). It is filed as ADME, organism-based. The conditions noted are these: in vivo, 0.5 h.
Series [17] can be described thus: Biodistribution of [18F]-FES in alpha estrogen receptor knock out mouse kidney after 2 h; (n=3). It is filed as ADME, organism-based. Particulars: in vivo. The procedure, abridged: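 Female αERKO mice rested 48 h after shipping and fed estrogen-free chow. Estrous stage was checked by daily vaginal smears, and mice were used in diestrus. Each received 13 µCi [18F]FES in 100 µL 10% ethanol/saline. Animals were sacrificed at 30 min, 1 h or 2 h (n = 3 each). Tissue uptake is reported as %ID/g ± SD.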

Series [18] can be described thus: Biodistribution of [18F]FES in alpha estrogen receptor knock out mouse lung after 30 min; (n=3). It is filed as ADME, organism-based. Particulars: in vivo, 0.5 h. The essentials:
(§4)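 Female αERKO mice were rested 48 h after shipping and fed estrogen-free chow. They were staged by daily vaginal smears and studied in diestrus. Each received 13 µCi [18F]FES in 100 µL 10% ethanol/saline and was sacrificed at 30 min, 1 h or 2 h (n = 3 per time). Tissue uptake is given as %ID/g ± SD.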

Series [19] is described as follows: Biodistribution of [18F]FES in alpha estrogen receptor knock out mouse spleen after 1 h; (n=3). The class given is ADME, organism-based. The conditions noted are these: in vivo.
Series [20] in a line: Biodistribution of [18F]FES in beta estrogen receptor knock out mouse spleen after 2 h; (n=3). The class given is ADME, organism-based. The conditions noted are these: in vivo.
The nature of series [21]: Biodistribution of [18F]FES in alpha estrogen receptor knock out mouse thymus after 1 h; (n=3). It is filed as ADME, organism-based. Particulars: in vivo.
The nature of series [22]: Biodistribution of [18F]FES in alpha estrogen receptor knock out mouse uterus after 1 h; (n=3). Particulars: in vivo. The class given is ADME, organism-based.
A short description of series [23]: Biodistribution of [18F]FES in alpha estrogen receptor knock out mouse lung after 2 h; (n=3). Particulars: in vivo. The class given is ADME, organism-based. The procedure, abridged: as §4
A short description of series [24]: Biodistribution of [18F]FES in alpha estrogen receptor knock out mouse liver after 2 h; (n=3). Particulars: in vivo. The class given is ADME, organism-based. The essentials:
as §4

Series [25] is described as follows: Biodistribution of [18F]FES in alpha estrogen receptor knock out mouse thymus after 2 h; (n=3). The class given is ADME, organism-based. The conditions noted are these: in vivo.
Series [26] is described as follows: Biodistribution of [18F]FES in beta estrogen receptor knock out mouse ovaries after 1 h; (n=3). It is filed as ADME, organism-based, Female gonad. The conditions noted are these: in vivo.
Series [27] can be described thus: Biodistribution of [18F]-FES in alpha estrogen receptor knock out mouse liver after 1 h; (n=3). The conditions noted are these: in vivo. It is filed as ADME, organism-based. The procedure, abridged:
as §4

The nature of series [28]: Biodistribution of [18F]FES in alpha estrogen receptor knock out mouse ovaries after 1 h; (n=3). The conditions noted are these: in vivo. The class given is ADME, organism-based, Female gonad. The procedure, abridged:
as §4

The nature of series [29]: Biodistribution of [18F]FES in alpha estrogen receptor knock out mouse ovaries after 2 h; (n=3). It is filed as ADME, organism-based, Female gonad. Particulars: in vivo. The essentials: as §4
Series [30] in a line: Biodistribution of [18F]FES in beta estrogen receptor knock out mouse muscle after 30 min(n=2); mice in nonestrus stage. The class given is ADME, organism-based, Muscle tissue. The conditions noted are these: in vivo, 0.5 h.
A short description of series [31]: Biodistribution of [18F]FES in beta estrogen receptor knock out mouse fat after 2 h; (n=3). The class given is ADME, organism-based, Adipose tissue. The conditions noted are these: in vivo.
Series [32] is described as follows: Biodistribution of [18F]FES in beta estrogen receptor knock out mouse spleen after 30 min(n=2); mice in nonestrus stage. The conditions noted are these: in vivo, 0.5 h. It is filed as ADME, organism-based.
Series [33] is described as follows: Biodistribution of [18F]FES in alpha estrogen receptor knock out mouse kidney after 30 min; (n=3). The conditions noted are these: in vivo, 0.5 h. The class given is ADME, organism-based. The essentials:
as §4

A short description of series [34]: Biodistribution of [18F]FES in beta estrogen receptor knock out mouse lung after 1 h; (n=3). It is filed as ADME, organism-based. Particulars: in vivo.
A short description of series [35]: Biodistribution of [18F]FES in beta estrogen receptor knock out mouse muscle after 2 h; (n=3). It is filed as ADME, organism-based, Muscle tissue. The conditions noted are these: in vivo.
Series [36] in a line: Biodistribution of [18F]FES in beta estrogen receptor knock out mouse liver after 30 min(n=2); mice in nonestrus stage. The class given is ADME, organism-based. The conditions noted are these: in vivo, 0.5 h.
A short description of series [37]: Biodistribution of [18F]FES in beta estrogen receptor knock out mouse kidney after 2 h; (n=3). It is filed as ADME, organism-based. The conditions noted are these: in vivo.
A short description of series [38]: Biodistribution of [18F]FES in beta estrogen receptor knock out mouse ovaries after 30 min(n=2); mice in nonestrus stage. The conditions noted are these: in vivo, 0.5 h. The class given is ADME, organism-based, Female gonad.

In the case of `N#C[C@H](c1ccc(O)cc1)[C@@H](CCF)c1ccc(O)cc1`, the Biodistribution in series [1] was found to be 0.3 %ID/g; in series [2], 5.38 %ID/g; in series [3], 2.22 %ID/g; in [4] it was 1.75 %ID/g; in [5] it was 0.57 %ID/g; in series [6], 0.4 %ID/g. The Biodistribution in [7] was found to be 0.97 %ID/g; in series [8] it was 0.1 %ID/g; in series [9] it was 0.1 %ID/g; in series [10], 4.83 %ID/g; in series [11], 0.27 %ID/g; in series [12], 0.28 %ID/g. The Biodistribution in series [13] is 0.28 %ID/g; in series [14], 0.17 %ID/g; in series [15] it was 1.39 %ID/g.
In the case of `C[C@]12CC[C@@H]3c4ccc(O)cc4CC[C@H]3[C@@H]1C[C@@H](F)[C@@H]2O` [FLUOROESTRADIOL], the Biodistribution in [16] stood at 0.59 %ID/g; in [17] it was 0.72 %ID/g; in series [18] it was 2.19 %ID/g; in [19] it was 0.19 %ID/g; in series [20], 0.37 %ID/g; in series [21] it was 0.21 %ID/g. Further, the Biodistribution in series [22] is 0.82 %ID/g; in series [23], 0.17 %ID/g; in series [24], 3.67 %ID/g; in series [25] it was 0.1 %ID/g; in series [26], 5.61 %ID/g; in series [27], 5.24 %ID/g. In addition, the Biodistribution in series [28] was found to be 0.49 %ID/g; in [29], 0.18 %ID/g; in series [30], 1.89 %ID/g; in series [31], 0.41 %ID/g; in series [32], 1.29 %ID/g; in [33], 2.46 %ID/g. The Biodistribution is recorded as 1.48 %ID/g in series [34]; 0.54 %ID/g in series [35]; 7.91 %ID/g in [36]; 1.05 %ID/g in series [37]; 6.6 %ID/g in series [38].
